Assay results published in ChEMBL document CHEMBL1155099, “Natural products in parallel synthesis: triazole libraries of nonactic acid” (2008).
The source made the active and inactive calls.

Tests used:
Type in all cases: functional, organism-based
[1] = system: Bacillus cereus; assay: Antibacterial activity against Bacillus cereus at 1 mM by almar blue dye reduction assay
Summary of the method: (§1)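 Single-point primary screen at 1 mM using Alamar Blue dye reduction as the growth read-out.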

[2] = system: Bacillus anthracis; assay: Antibacterial activity against Bacillus anthracis at 1mM by almar blue dye reduction assay
[3] = system: Candida albicans; assay: Antifungal activity against Candida albicans at 1 mM by almar blue dye reduction assay; summary of the method: as §1
[4] = system: Cryptococcus neoformans; assay: Antifungal activity against Cryptococcus neoformans at 1 mM by almar blue dye reduction assay; summary of the method: as §1
[5] = system: Saccharomyces cerevisiae; assay: Antifungal activity against Saccharomyces cerevisiae at 1 mM by almar blue dye reduction assay; summary of the method: as §1
[6] = system: Pseudomonas aeruginosa; assay: Antibacterial activity against Pseudomonas aeruginosa at 1 mM by almar blue dye reduction assay; summary of the method: as §1
[7] = system: Escherichia coli; assay: Antibacterial activity against Escherichia coli at 1 mM by almar blue dye reduction assay; summary of the method: as §1
[8] = system: Staphylococcus aureus; assay: Antibacterial activity against Staphylococcus aureus at 1 mM by almar blue dye reduction assay; summary of the method: as §1
[9] = system: Bacillus subtilis; assay: Antibacterial activity against Bacillus subtilis at 1 mM by almar blue dye reduction assay; summary of the method: as §1

Measured: Activity

CC(C)CC#Cc1cn([C@H](C)C[C@@H]2CC[C@H]([C@@H](C)C(=O)N3CCN(CC4CCCO4)CC3)O2)nn1 (stereo partly drawn)
inactive: all assays above

CCN(CC)C(=O)[C@H](C)C1CCC(C[C@@H](C)n2cc(C#CCOC(=O)OCc3ccccc3)nn2)O1 (single isomer, unassigned)
inactive: all assays above

CCC(=O)OCC#Cc1cn([C@H](C)CC2CCC([C@@H](C)C(=O)N3CCN(CC4CCCO4)CC3)O2)nn1 (single isomer, unassigned)
inactive: all assays above

C[C@H](C[C@@H]1CC[C@H]([C@@H](C)C(=O)N(C)Cc2ccccc2)O1)n1cc(C#CCOc2cccc(-c3ccccc3)c2)nn1
inactive: all assays above

C[C@H](C[C@@H]1CC[C@H]([C@@H](C)C(=O)N(C)Cc2ccccc2)O1)n1cc(C#CC2=CCCCC2)nn1
inactive: all assays above

CCN(CC)C(=O)[C@H](C)[C@H]1CC[C@@H](C[C@@H](C)n2cc(C#CC3=CCCCC3)nn2)O1
inactive: all assays above

COc1cccc(OCC#Cc2cn([C@H](C)C[C@@H]3CC[C@H]([C@@H](C)C(=O)N4CCN(CC5CCCO5)CC4)O3)nn2)c1OC (stereo partly drawn)
inactive: all assays above

COc1ccc(OCC#Cc2cn([C@H](C)C[C@@H]3CC[C@H]([C@@H](C)C(=O)NC(C)C)O3)nn2)cc1
inactive: all assays above

CCN(CC)C(=O)[C@H](C)C1CCC(C[C@@H](C)n2cc(C#CCOC(=O)Nc3cccc(C)c3)nn2)O1 (single isomer, unassigned)
inactive: all assays above

CCN(CC)C(=O)[C@H](C)[C@H]1CC[C@@H](C[C@@H](C)n2cc(C#CCOC)nn2)O1
inactive: all assays above

C[C@H](C[C@@H]1CC[C@H]([C@@H](C)C(=O)N(C)Cc2ccccc2)O1)n1cc(C#CCOc2ccc(C(F)(F)F)cc2)nn1
inactive: all assays above

COc1cccc(OCC#Cc2cn([C@H](C)C[C@@H]3CC[C@H]([C@@H](C)C(=O)NC(C)C)O3)nn2)c1OC
inactive: all assays above

C[C@H](CC1CCC([C@@H](C)C(=O)N2CCCC2)O1)n1cc(C#CCOC(=O)OCc2ccccc2)nn1 (single isomer, unassigned)
inactive: all assays above

CC(C)NC(=O)[C@H](C)[C@H]1CC[C@@H](C[C@@H](C)n2cc(C#CCOc3ccc(Br)cc3)nn2)O1
inactive: all assays above

C[C@H](C[C@@H]1CC[C@H]([C@@H](C)C(=O)N2CCN(CC3CCCO3)CC2)O1)n1cc(C#CCN2CCOCC2)nn1 (stereo partly drawn)
inactive: all assays above

C[C@H](C[C@@H]1CC[C@H]([C@@H](C)C(=O)N2CCN(CC3CCCO3)CC2)O1)n1cc(C#CCOc2ccc(Br)cc2)nn1 (stereo partly drawn)
inactive: all assays above

CCOC(=O)C#Cc1cn([C@H](C)CC2CCC([C@@H](C)C(=O)N3CCCC3)O2)nn1 (single isomer, unassigned)
inactive: all assays above
